From ChEMBL document CHEMBL4346731, “Novel meriolin derivatives as rapid apoptosis inducers” (Bioorg Med Chem, 2019)
Activity calls are given as the source filed them. The calls are words filed in the database; no cut-off is given here.

Experiments:
Ramos [1] = test: Induction of apoptosis in human Ramos cells assessed as increase in cleaved PARP1 protein expression at 0.1 uM after 2 to 8 hrs by immunoblotting analysis; format: functional, cell-based
In short: (§1)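 Ramos cells exposed to compound for 2-8 h at concentrations chosen from the cytotoxicity data, with or without the pan-caspase inhibitor Q-VD-OPh (10 μM). Cells were harvested, lysed and immunoblotted with mouse anti-PARP1, using GAPDH as loading control. Detection used IRDye800/680 secondary antibodies on an infrared imager.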

Ramos [2] = test: Antiproliferative activity against human Ramos cells assessed as reduction in cell viability after 24 hrs by resazurin dye-based spectrophotometric method; format: functional
In short: (§2)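 Cells (DSMZ stock) seeded at 0.5 x 10⁶ cells/mL and exposed to escalating compound concentrations (up to 30 μM) for 24 or 72 h; resazurin 40 μM added for the final 3 h. Resorufin fluorescence read at ex 535/em 590 nm. Viability normalized to 0.1% DMSO controls (100%). IC50 from nonlinear regression; mean of three independent experiments.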

Ramos [3] = test: Antiproliferative activity against human Ramos cells assessed as reduction in cell viability after 72 hrs by resazurin dye-based spectrophotometric method; format: functional; in short: as §2
[4] = Antiproliferative activity against human Jurkat J16 cells assessed as reduction in cell viability after 24 hrs by resazurin dye-based spectrophotometric method; format: functional; in short: as §2
[5] = Antiproliferative activity against human Jurkat J16 cells assessed as reduction in cell viability after 72 hrs by resazurin dye-based spectrophotometric method; format: functional; in short: as §2
Ramos [6] = test: Induction of apoptosis in human Ramos cells assessed as caspase-3 activation at 0.1 uM using AcDEVD-AMC as substrate preincubated for up to 8 hrs followed by substrate addition and measured after 60 mins by spectrophotometric method; format: functional, cell-based
In short: (§3)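 Cells in 96-well plates treated for up to 8 h, alongside staurosporine 2.5 μM as positive control. Lysis in caspase buffer (20 mM HEPES, 84 mM KCl, 10 mM MgCl₂, 200 μM EDTA/EGTA, 0.5% NP-40, protease inhibitors), then reaction buffer with Ac-DEVD-AMC added. AMC fluorescence increase followed at 37 °C for at least 60 min.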

Ramos [7] = test: Induction of apoptosis in human Ramos cells assessed as caspase-3 activation at 0.3 uM using AcDEVD-AMC as substrate preincubated for up to 8 hrs followed by substrate addition and measured after 60 mins by spectrophotometric method; format: functional, cell-based; in short: as §3
Homo sapiens [8] = organism: Homo sapiens; test: Induction of apoptosis in human Jurkat J16 cells assessed as caspase-3 activation at 0.1 uM using AcDEVD-AMC as substrate preincubated for up to 8 hrs followed by substrate addition and measured after 60 mins by spectrophotometric method; format: functional, cell-based; in short: as §3
Homo sapiens [9] = organism: Homo sapiens; test: Induction of apoptosis in human Jurkat J16 cells assessed as caspase-3 activation at 0.3 uM using AcDEVD-AMC as substrate preincubated for up to 8 hrs followed by substrate addition and measured after 60 mins by spectrophotometric method; format: functional, cell-based; in short: as §3
Ramos [10] = test: Induction of apoptosis in human Ramos cells assessed as increase in cleaved PARP1 protein expression at 0.1 uM after 2 to 8 hrs in presence of caspace-inhibitor Q-VD-Oph by immunoblotting analysis; format: functional, cell-based; in short: as §1
[11] = molecular target: Sphingosine kinase 1 (Homo sapiens) (UniProt Q9NYA1); test: Inhibition of SK1 (unknown origin) at 10 uM using sphingosine as substrate preincubated for 15 mins followed by substrate addition and measured after 30 mins by fluorescence based assay relative to control
Chain of Sphingosine kinase 1 (Homo sapiens) (Q9NYA1 whole entry): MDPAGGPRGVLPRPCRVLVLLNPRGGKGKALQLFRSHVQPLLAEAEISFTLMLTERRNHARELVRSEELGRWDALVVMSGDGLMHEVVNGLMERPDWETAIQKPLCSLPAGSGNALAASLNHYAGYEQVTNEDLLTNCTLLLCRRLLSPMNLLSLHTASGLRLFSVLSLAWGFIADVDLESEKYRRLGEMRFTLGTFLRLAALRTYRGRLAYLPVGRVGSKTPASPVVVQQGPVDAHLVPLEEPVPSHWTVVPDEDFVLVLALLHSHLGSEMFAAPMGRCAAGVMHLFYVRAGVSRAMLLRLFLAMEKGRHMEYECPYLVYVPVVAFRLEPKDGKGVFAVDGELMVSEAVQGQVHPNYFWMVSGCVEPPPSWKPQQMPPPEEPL
In short: (§4)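 Compound at 10 µM preincubated 15 min with SK1 (0.5 U/mL final) or SK2 (0.1 U/mL final). Sphingosine 5 µM plus ATP added; reaction 30 min (SK1) or 60 min (SK2) at room temperature. Buffer: 50 mM HEPES pH 7.5, 4 mM MgCl₂, 100 µM orthovanadate, 1 mM DTT, 0.01% Brij 35, 2 mM EGTA. Fluorescent detection reagent added for 60 min in the dark. Inhibition = 100 minus blank-corrected relative fluorescence. Triplicates, two independent experiments; mean ± SEM.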

[12] = molecular target: T1, Sphingosine kinase 2 (Homo sapiens) (UniProt Q9NRA0); test: Inhibition of SK2 (unknown origin) at 10 using sphingosine as substrate preincubated for 15 mins followed by substrate addition and measured after 60 mins by fluorescence based assay relative to control; in short: as §4
T1 sequence (whole entry): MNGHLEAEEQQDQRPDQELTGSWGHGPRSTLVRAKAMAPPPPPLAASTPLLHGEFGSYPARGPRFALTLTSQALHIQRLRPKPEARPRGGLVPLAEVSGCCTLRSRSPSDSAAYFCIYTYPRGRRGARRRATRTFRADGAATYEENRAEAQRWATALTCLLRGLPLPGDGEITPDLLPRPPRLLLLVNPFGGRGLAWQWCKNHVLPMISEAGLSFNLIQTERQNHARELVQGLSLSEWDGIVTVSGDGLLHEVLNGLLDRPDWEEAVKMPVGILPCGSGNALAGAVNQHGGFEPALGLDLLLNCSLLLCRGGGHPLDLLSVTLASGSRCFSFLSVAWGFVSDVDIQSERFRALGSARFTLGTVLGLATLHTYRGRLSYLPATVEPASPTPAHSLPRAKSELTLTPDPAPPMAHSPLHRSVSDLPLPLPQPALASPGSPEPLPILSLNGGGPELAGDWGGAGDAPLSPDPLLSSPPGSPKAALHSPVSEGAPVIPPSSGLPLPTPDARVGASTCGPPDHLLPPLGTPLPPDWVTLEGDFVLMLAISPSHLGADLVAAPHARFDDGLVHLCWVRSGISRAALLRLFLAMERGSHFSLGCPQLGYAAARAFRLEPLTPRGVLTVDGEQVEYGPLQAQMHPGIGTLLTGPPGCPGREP

Ramos [13] = test: Induction of apoptosis in human Ramos cells assessed as caspase-3 activation at 1 uM using AcDEVD-AMC as substrate preincubated for up to 8 hrs followed by substrate addition and measured after 60 mins by spectrophotometric method; format: functional, cell-based; in short: as §3
Ramos [14] = test: Induction of apoptosis in human Ramos cells assessed as caspase-3 activation at 3 uM using AcDEVD-AMC as substrate preincubated for up to 8 hrs followed by substrate addition and measured after 60 mins by spectrophotometric method; format: functional, cell-based; in short: as §3
Homo sapiens [15] = organism: Homo sapiens; test: Induction of apoptosis in human Jurkat J16 cells assessed as caspase-3 activation at 1 uM using AcDEVD-AMC as substrate preincubated for up to 8 hrs followed by substrate addition and measured after 60 mins by spectrophotometric method; format: functional, cell-based; in short: as §3
Homo sapiens [16] = organism: Homo sapiens; test: Induction of apoptosis in human Jurkat J16 cells assessed as caspase-3 activation at 3 uM using AcDEVD-AMC as substrate preincubated for up to 8 hrs followed by substrate addition and measured after 60 mins by spectrophotometric method; format: functional, cell-based; in short: as §3
Ramos [17] = test: Induction of apoptosis in human Ramos cells assessed as increase in cleaved PARP1 protein expression at 1 uM after 2 to 8 hrs by immunoblotting analysis; format: functional, cell-based; in short: as §1
Ramos [18] = test: Induction of apoptosis in human Ramos cells assessed as increase in cleaved PARP1 protein expression at 1 uM after 2 to 8 hrs in presence of caspace-inhibitor Q-VD-Oph by immunoblotting analysis; format: functional, cell-based; in short: as §1
Ramos [19] = test: Induction of apoptosis in human Ramos cells assessed as caspase-3 activation at 10 uM using AcDEVD-AMC as substrate preincubated for up to 8 hrs followed by substrate addition and measured after 60 mins by spectrophotometric method; format: functional, cell-based; in short: as §3
Homo sapiens [20] = organism: Homo sapiens; test: Induction of apoptosis in human Jurkat J16 cells assessed as caspase-3 activation at 10 uM using AcDEVD-AMC as substrate preincubated for up to 8 hrs followed by substrate addition and measured after 60 mins by spectrophotometric method; format: functional, cell-based; in short: as §3
Ramos [21] = test: Induction of apoptosis in human Ramos cells assessed as increase in cleaved PARP1 protein expression at 10 uM after 2 to 8 hrs by immunoblotting analysis; format: functional, cell-based; in short: as §1
Ramos [22] = test: Induction of apoptosis in human Ramos cells assessed as increase in cleaved PARP1 protein expression at 10 uM after 2 to 8 hrs in presence of caspace-inhibitor Q-VD-Oph by immunoblotting analysis; format: functional, cell-based; in short: as §1
Ramos [23] = test: Induction of apoptosis in human Ramos cells assessed as caspase-3 activation at 2.5 uM using AcDEVD-AMC as substrate preincubated for up to 8 hrs followed by substrate addition and measured after 60 mins by spectrophotometric method; format: functional, cell-based
In short: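 Ramos cells (DSMZ) plated in 96-well plates and treated for up to 8 h. Cells were then lysed in caspase buffer (20 mM HEPES, 84 mM KCl, 10 mM MgCl2, 200 µM EDTA/EGTA, 0.5% NP-40, protease inhibitors). Reaction buffer with Ac-DEVD-AMC was added, and AMC fluorescence increase was read at 37 °C for at least 60 min. Positive control: staurosporine 2.5 µM.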

Q: What does the source list for `Nc1cc(-c2c[nH]c3ncccc23)cc(N)n1`?
A: Activity (Ramos [1]): Active; IC50 (Ramos [2]): 110 nM; IC50 (Ramos [3]): 70 nM; IC50 [4]: 110 nM; IC50 [5]: 60 nM; Activity (Ramos [6]): Active; Activity (Ramos [7]): Active; Activity (Homo sapiens [8]): Active; Activity (Homo sapiens [9]): Active; Activity (Ramos [10]): inactive; inhibition [11]: 18%; inhibition [12]: 87%

Q: Which results are given for `Nc1cc(-c2c[nH]c3ncccc23)ccn1`?
A: IC50 (Ramos [2]): 970 nM; IC50 (Ramos [3]): 600 nM; IC50 [4]: 870 nM; IC50 [5]: 480 nM; Activity (Ramos [13]): Active; Activity (Ramos [14]): Active; Activity (Homo sapiens [15]): Active; Activity (Homo sapiens [16]): Active; Activity (Ramos [17]): Active; Activity (Ramos [18]): inactive; inhibition [11]: 10%; inhibition [12]: 39%

Q: Which Activity (Ramos [19]) does the source give for `COc1cc(-c2c[nH]c3ncccc23)nc(N)n1` here?
A: Its Activity is “Active”.

Q: And the IC50 (Ramos [2])?
A: Its IC50 is 6040 nM.

Q: What about the IC50 (Ramos [3]) of the same compound?
A: The IC50 was 3900 nM.

Q: And the IC50 [4]?
A: Its IC50 is 5560 nM.

Q: What about the IC50 [5] of the same compound?
A: The IC50 was 3080 nM.

Q: What about the Activity (Ramos [14]) of the same compound?
A: The Activity was “Active”.

Q: And the Activity (Homo sapiens [16])?
A: Its Activity is “Active”.

Q: What about the Activity (Homo sapiens [20]) of the same compound?
A: Its Activity is “Active”.

Q: What about the Activity (Ramos [21]) of the same compound?
A: Its Activity is “Active”.

Q: And the Activity (Ramos [22])?
A: The Activity was “inactive”.

Q: What does the source list for `Nc1nccc(-c2c[nH]c3ncccc23)n1` [MERIOLIN 1]?
A: Activity (Ramos [19]): Active; IC50 (Ramos [2]): 4800 nM; IC50 (Ramos [3]): 3730 nM; IC50 [4]: 4530 nM; IC50 [5]: 2740 nM; Activity (Ramos [14]): Active; Activity (Homo sapiens [16]): Active; Activity (Homo sapiens [20]): Active; Activity (Ramos [21]): Active; Activity (Ramos [22]): inactive; inhibition [11]: 10%; inhibition [12]: 72%

Q: For `CN[C@@H]1C[C@H]2O[C@@](C)([C@@H]1OC)n1c3ccccc3c3c4c(c5c6ccccc6n2c5c31)C(=O)NC4`, which Activity (Ramos [23]) is on record?
A: Its Activity is “Active”.

Q: With `c1ccc(CNc2ccc(-c3c[nH]c4ncccc34)cn2)cc1` as the compound, how does the IC50 (Ramos [2]) read?
A: Its IC50 is 300 nM.

Q: What about the IC50 (Ramos [3]) of the same compound?
A: The IC50 was 180 nM.

Q: And the IC50 [4]?
A: Its IC50 is 240 nM.

Q: And the IC50 [5]?
A: The IC50 was 110 nM.

Q: And the Activity (Ramos [7])?
A: Its Activity is “Active”.

Q: What about the Activity (Ramos [13]) of the same compound?
A: Its Activity is “Active”.

Q: And the Activity (Homo sapiens [9])?
A: The Activity was “Active”.

Q: What about the Activity (Homo sapiens [15]) of the same compound?
A: The Activity was “Active”.

Q: What about the Activity (Ramos [17]) of the same compound?
A: The Activity was “Active”.

Q: What about the Activity (Ramos [18]) of the same compound?
A: Its Activity is “inactive”.

Q: Which results are given for `Nc1cc(-c2c[nH]c3ncccc23)nc(N)n1`?
A: IC50 (Ramos [2]): 370 nM; IC50 (Ramos [3]): 240 nM; IC50 [4]: 430 nM; IC50 [5]: 210 nM; Activity (Ramos [7]): Active; Activity (Ramos [13]): Active; Activity (Homo sapiens [9]): Active; Activity (Homo sapiens [15]): Active; Activity (Ramos [17]): Active; Activity (Ramos [18]): inactive
